In ChEMBL document CHEMBL1126638, “Intracellular delivery of bioactive AZT nucleotides by aryl phosphate derivatives of AZT” (J Med Chem, 1993):

Key:
CCRF-CEM [1] = experiment: Anti HIV-1 activity in human lymphocyte CEM/0 cell line; format: functional, cell-based
Summary of the method: (§1)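 Cells at 5 × 10^5/mL infected with HIV-1 (III_B, stocks from infected MT-4 supernatants) or HIV-2 (ROD) at 100 CCID50 per mL, then mixed with compound dilutions. Giant cell formation recorded microscopically at day 4 (CEM). Viable MT-4 cells counted by trypan blue at day 5. EC50 is the concentration giving 50% protection against viral cytopathicity. Mean of two to four independent experiments.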

MT4 [2] = experiment: cytotoxic activity in MT-4 cell line; format: functional; settings: Homo sapiens
Summary of the method: (§2)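 Mock-infected MT-4 or CEM cell cultures incubated with compound dilutions in the same format as the antiviral assay. CC50 is the concentration reducing viable cell number (MT-4, trypan blue, day 5) […] by 50%. Mean of two to four independent experiments.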

[3] = EC50 of HIV-2 in CEM/TK versus EC50 of HIV-2 in CEM/0; format: functional
Summary of the method: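 Ratio of the HIV-2 EC50 in thymidine kinase-deficient CEM/TK⁻ cells to the HIV-2 EC50 in CEM/O cells. Both values come from the cytopathicity-protection assay.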

CCRF-CEM [4] = experiment: Antiviral activity in HIV-2 infected CEM cells which are deficient in Thymidine Kinase; format: functional, cell-based; settings: Homo sapiens; summary of the method: as §1
[5] = Selective index is the ratio of cytotoxic concentration to effective concentration against MT-4 cell line; format: functional, MT4
Summary of the method: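 Selectivity index for HIV-2 in MT-4 cells is the CC50 (mock-infected cultures, trypan blue viable count at day 5) divided by the EC50 (protection of infected cultures from HIV-2 cytopathicity).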

MT4 [6] = experiment: Anti HIV-2 activity in human lymphocyte MT-4 cell line; format: functional, cell-based; summary of the method: as §1
CCRF-CEM [7] = experiment: cytotoxic activity in CEM/0 cell line; format: functional; settings: Homo sapiens; summary of the method: as §2
CCRF-CEM [8] = experiment: Anti HIV-2 activity in human lymphocyte CEM/0 cell line; format: functional, cell-based; summary of the method: as §1
MT4 [9] = experiment: Anti HIV-1 activity in human lymphocyte MT-4 cell line; format: functional, cell-based; summary of the method: as §1

| EC50 (CCRF-CEM [1]) [µM] | EC50 (CCRF-CEM [4]) [µM] | EC50 (CCRF-CEM [8]) [µM] | Compound | CC50 (MT4 [2]) [µM] | Ratio [3] | Selectivity index [5] | EC50 (MT4 [6]) [µM] | CC50 (CCRF-CEM [7]) [µM] | EC50 (MT4 [9]) [µM] |
| --- | --- | --- | --- | --- | --- | --- | --- | --- | --- |
| 0.097 | 10 | 0.16 | COC(=O)C(Cc1ccccc1)NP(=O)(OCC1OC(n2cc(C)c(=O)[nH]c2=O)CC1N=[N+]=[N-])Oc1ccccc1 (stereo not drawn) | 208 | 62 | 2356 | 0.11 | 161 | 0.08 |
| 0.051 | 8 | 0.06 | CCCCCc1ccc(OP(=O)(NC(C)C(=O)OC)OCC2OC(n3cc(C)c(=O)[nH]c3=O)CC2N=[N+]=[N-])cc1 (stereo not drawn) | 7 | 133 | 99 | 0.074 | 9 | 0.103 |
| 0.048 | 3 | 0.065 | COC(=O)C(C)NP(=O)(OCC1OC(n2cc(C)c(=O)[nH]c2=O)CC1N=[N+]=[N-])Oc1ccc(F)cc1 (stereo not drawn) | 206 | 46 | 3815 | 0.054 | 128 | 0.041 |
| 0.041 | 3 | 0.051 | CCCc1ccc(OP(=O)(NC(C)C(=O)OC)OCC2OC(n3cc(C)c(=O)[nH]c3=O)CC2N=[N+]=[N-])cc1 (stereo not drawn) | 28 | 59 | 631 | 0.045 | 32.7 | 0.043 |
| 0.14 | 13 | 0.21 | COC(=O)C(NP(=O)(OCC1OC(n2cc(C)c(=O)[nH]c2=O)CC1N=[N+]=[N-])Oc1ccccc1)C(C)C (stereo not drawn) | 205 | 62 | 1891 | 0.087 | 123 | 0.099 |
| 0.097 | > 100 | 0.23 | COC(=O)CNP(=O)(OCC1OC(n2cc(C)c(=O)[nH]c2=O)CC1N=[N+]=[N-])Oc1ccccc1 (stereo not drawn) | > 500 | > 435 | >2500 | 0.2 | > 500 | 0.16 |
| 0.065 | 7 | 0.056 | COC(=O)C(C)NP(=O)(OCC1OC(n2cc(C)c(=O)[nH]c2=O)CC1N=[N+]=[N-])Oc1ccc(C)cc1 (stereo not drawn) | 27 | 125 | 509 | 0.053 | 43 | 0.051 |
| 0.048 | 8.7 | 0.06 | CCc1ccc(OP(=O)(NC(C)C(=O)OC)OCC2OC(n3cc(C)c(=O)[nH]c3=O)CC2N=[N+]=[N-])cc1 (stereo not drawn) | 11 | 145 | 153 | 0.07 | 31.7 | 0.068 |

| Compound | EC50 (CCRF-CEM [1]) [µM] | EC50 (CCRF-CEM [4]) [µM] | EC50 (CCRF-CEM [8]) [µM] | CC50 (MT4 [2]) [µM] | Ratio [3] | Selectivity index [5] | EC50 (MT4 [6]) [µM] | CC50 (CCRF-CEM [7]) [µM] | EC50 (MT4 [9]) [µM] |
| --- | --- | --- | --- | --- | --- | --- | --- | --- | --- |
| COC(=O)C(C)NP(=O)(OCC1OC(n2cc(C)c(=O)[nH]c2=O)CC1N=[N+]=[N-])Oc1ccc(OC)cc1 (stereo not drawn) | 0.057 | 9 | 0.065 | 182 | 138 | 2638 | 0.069 | 42.6 | 0.071 |
| COC(=O)[C@H](C)NP(=O)(OC[C@H]1O[C@@H](n2cc(C)c(=O)[nH]c2=O)C[C@@H]1N=[N+]=[N-])Oc1ccccc1 (stereo partly drawn) | 0.055 | 12 | 0.07 | > 50 | 171 | >5555 | 0.007 | 172 | 0.006 |
| Cc1cn([C@H]2C[C@H](N=[N+]=[N-])[C@@H](CO)O2)c(=O)[nH]c1=O [ZIDOVUDINE] | 0.003 | > 100 | 0.004 | 6 | > 28600 | 2000 | – | > 500 | 0.002 |
